In data set [1] the test system is Mycobacterium tuberculosis. Nature of the data set: Antimicrobial activity against Mycobacterium tuberculosis H37Rv expressing GFP infected in mouse RAW264.7 cells assessed as concentration required to potentiate 0.1 ug/ml […] to inhibit microbial growth by 50% by fluorescence assay. In kind it is functional, organism-based. Put shortly: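 RAW264.7 macrophages infected with H37Rv-GFP at MOI 1:1 for 2 h at 37 °C with shaking. Extracellular bacilli killed with amikacin (20 μM, 1 h). Infected cells added to compound serial dilutions (ten 2-fold) with ethionamide fixed at 0.1 μg/mL, 5 days at 37 °C, 5% CO2. SYTO 60 stained; confocal imaging gives percent infected cells and cell number. Two replicates averaged.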

Data set [2] in a line: Inhibition of Mycobacterium tuberculosis EthR assessed as inhibition of EthR-DNA interaction after 3 mins by SPR assay. Put shortly:
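106-bp biotinylated ethA/ethR intergenic DNA immobilised on a streptavidin chip (about 75 RU). An irrelevant 113-bp bla fragment in the reference channel; signal taken as the channel difference. Preincubated 5 min at 37 °C, injected at 20 μL/min for 3 min at 25 °C. Response read at end of injection; IC50 from dose-response.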
On the technique in general: SPR reads the build-up and loss of mass on a sensor chip optically.

Data set [3] is described as follows: Solubility in PBS at pH 7.4 after 24 hrs by LC-MS/MS analysis. In kind it is physicochemical. The method in brief:
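10 mM DMSO stock diluted 1:50 into PBS pH 7.4 or MeOH. Shaken 24 h at room temperature, centrifuged, filtered (0.45 μm), diluted tenfold in MeOH. Analysed by LC-MS/MS (SIM or MRM). Solubility from the PBS/MeOH ratio of mass signal areas.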

Data set [4] deals with Mycobacterium tuberculosis. Nature of the data set: Binding affinity to Mycobacterium tuberculosis EthR assessed as change in melting temperature at 20 uM by thermal shift assay. The method in brief: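 Protein unfolding tracked with SYPRO Orange in a real-time PCR instrument. Ligand at 20 μM in EthR buffer (10 mM Tris/HCl, 300 mM NaCl, 0.1 mM EDTA, pH 7.5). Heated 37 to 85 °C at 0.04 °C/s, fluorescence read at Ex/Em 465/510 nm. ΔTm taken as the holo minus apo melting temperature.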

A value given as a limit tells only on which side of the number the result lay.

For the compound `Cc1nc(-c2ccc(S(=O)(=O)NCCC(C)C)cc2)cs1`, the 50% effective concentration (EC50) in data set [1] was 5.7 µM. The half-inhibitory concentration (IC50) in data set [2] worked out at 4.9 µM. In data set [3], this compound returned a solubility at 24 h of 6.6 µg/mL. Moreover, in data set [4], the ΔTm came to 6.1 °C.
With `CCOC(=O)c1ccc(S(=O)(=O)NCCC(C)C)cc1`, the EC50 in data set [1] was found to be 10 µM. For the same compound, the shift in melting temperature (ΔTm) in data set [4] turned out to be 4.3 °C.
Take `C#CCNS(=O)(=O)c1ccc(I)cc1`: the half-maximal effective concentration (EC50) in data set [1] was over 10 µM. In addition, the half-inhibitory concentration (IC50) in data set [2] came out at 160 µM. For the same compound, the solubility at 24 h in data set [3] is over 200 µM. For the same compound, the thermal shift (ΔTm) in data set [4] worked out at 0.1 °C.
Turning to `CC(C)CCNS(=O)(=O)c1ccc(N2CCCC2=O)cc1`, the EC50 in data set [1] is over 10 µM. For the same compound, the ΔTm in data set [4] was determined as 0.6 °C.
With `O=C(NCCC(F)(F)F)c1ccc(C#CCNS(=O)(=O)c2ccccc2)cc1`, in data set [1], the EC50 is 0.23 µM. The concentration for half-maximal inhibition (IC50) in data set [2] was 3.9 µM. The same compound displayed a solubility at 24 h in data set [3] of 3 µg/mL. In data set [4], the ΔTm is 4.2 °C.
Taken in the same sequence, the figures for `Cc1nc(-c2ccc(S(=O)(=O)NCCC(F)(F)F)cc2)cs1` were 0.29 µM, 0.55 µM, 14.5 µg/mL and 8.5 °C.
Consider `CC(C)CCNS(=O)(=O)c1ccc(CCC(C)C)cc1`, for which the EC50 in data set [1] was determined as 6.3 µM. Further, in data set [4], the ΔTm was 3.2 °C.
For the compound `CCCS(=O)(=O)NCc1nc(-c2ccc(C(=O)NCCC(F)(F)F)cc2)cs1`, the EC50 in data set [1] was 0.32 µM. In addition, in data set [2], the IC50 was 0.56 µM. Further, the concentration in solution in data set [3] (solubility at 24 h) was 1.3 µg/mL. The ΔTm in data set [4] was determined as 6.6 °C.
For `CC(C)CCNS(=O)(=O)c1ccc(I)cc1`, the half-maximal effective concentration (EC50) in data set [1] is over 10 µM. In data set [4], the ΔTm came out at 1.9 °C.
For `Cc1nc(-c2ccc(S(=O)(=O)NCCCC(F)(F)F)cc2)cs1` the same measures were over 2.5 µM and 6.6 °C.
Taken in the same sequence, the figures for `CC(=O)Nc1ccc(-c2ccc(S(=O)(=O)NCCC(C)C)cc2)cc1` were over 10 µM and 2 °C.
For `CC(C)CCNS(=O)(=O)c1ccc(-n2cccn2)cc1` the same measures were over 10 µM and 1.9 °C.
`Cc1nc(-c2ccc(S(=O)(=O)NCC(F)(F)F)cc2)cs1`: the EC50 in data set [1] was determined as 7.9 µM. The ΔTm in data set [4] is 6.3 °C.
For `COc1ccc(-c2ccc(S(=O)(=O)NCCC(C)C)cc2)cc1` the same measures were over 10 µM and 3.7 °C.
Taken in the same sequence, the figures for `CC(C)CCNS(=O)(=O)c1ccc(-c2cnco2)cc1` were over 10 µM and 1.2 °C.
Turning to `Cc1nc(-c2ccc(C(=O)NCCC(F)(F)F)cc2)cs1`, the half-maximal effective concentration (EC50) in data set [1] was determined as 0.08 µM. For the same compound, the half-inhibitory concentration (IC50) in data set [2] was 0.4 µM. In data set [3], this compound came in with a solubility at 24 h of 14.7 µg/mL. In addition, the ΔTm in data set [4] is 11.2 °C.
Turning to `CC(C)CCNS(=O)(=O)c1ccc(-c2ccc(F)cc2)cc1`, the concentration for a half-maximal effect (EC50) in data set [1] is over 10 µM. In addition, the ΔTm in data set [4] was determined as 2.2 °C.
For `CCCCOc1ccc(S(=O)(=O)NCCC(C)C)cc1` the same measures were over 10 µM and 3.6 °C.
Taken in the same sequence, the figures for `Cc1nc(-c2ccc(S(=O)(=O)NCCC(C)(C)C)cc2)cs1` were over 20 µM and 2.3 °C.

The EC50 is the concentration needed to bring the measured effect to its halfway point. In general, IC50 refers to the concentration needed to halve the response being measured. What is called solubility is the concentration that dissolves in the medium under given conditions. A low value points to little dissolved substance. What is called ΔTm is the shift of the melting midpoint relative to a reference.

(Values after ChEMBL document CHEMBL3286364, “Ligand efficiency driven design of new inhibitors of Mycobacterium tuberculosis transcriptional repressor EthR using fragment growing, merging, and linking approaches” (J Med Chem, 2014).)
